From ChEMBL document CHEMBL1806444, “Synthesis of new chalcone derivatives bearing 2,4-thiazolidinedione and benzoic acid moieties as potential anti-bacterial agents” (2011)
In brackets after ≈: the same amount, converted by molar mass. Values belong to the compound of their own block, whether it stands above or below them.

Legend:
Format in all cases: functional
Escherichia coli [1] = experiment: Antibacterial activity against 10^5 CFU/mL Escherichia coli 1356 assessed as inhibition of bacterial growth after 24 hrs by microtiter enzyme-linked immunosorbent assay; conditions: Escherichia coli, 1356, 24 h
Staphylococcus aureus [2] = experiment: Antibacterial activity against 10^5 CFU/mL Staphylococcus aureus KCTC 503 assessed as inhibition of bacterial growth after 24 hrs by microtiter enzyme-linked immunosorbent assay; conditions: KCTC 503, 24 h
Staphylococcus aureus [3] = experiment: Antibacterial activity against 10^5 CFU/mL Staphylococcus aureus RN4220 assessed as inhibition of bacterial growth after 24 hrs by microtiter enzyme-linked immunosorbent assay; conditions: RN4220, 24 h
Escherichia coli [4] = experiment: Antibacterial activity against 10^5 CFU/mL Escherichia coli 1682 assessed as inhibition of bacterial growth after 24 hrs by microtiter enzyme-linked immunosorbent assay; conditions: Escherichia coli, 1682, 24 h
Staphylococcus aureus [5] = experiment: Antibacterial activity against 10^5 CFU/mL quinolone-resistant Staphylococcus aureus CCARM 3519 assessed as inhibition of bacterial growth after 24 hrs by microtiter enzyme-linked immunosorbent assay; conditions: CCARM 3519, 24 h
Procedure, shortened: (§1)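 Broth microdilution MIC. Bacteria grown to mid-log phase in Mueller-Hinton broth, diluted 1000-fold, and inoculated at 10⁵ CFU/mL in MHB, 0.2 mL/well in 96-well plates. Compounds dissolved in DMSO, final DMSO not exceeding 0.05%, in serial dilutions. Oxacillin and norfloxacin served as positive controls. MIC is the lowest concentration giving complete growth inhibition after 24 h at 37 °C.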

Staphylococcus aureus [6] = experiment: Antibacterial activity against 10^5 CFU/mL methicillin-resistant Staphylococcus aureus CCARM 3506 assessed as inhibition of bacterial growth after 24 hrs by microtiter enzyme-linked immunosorbent assay; conditions: CCARM 3506, 24 h; procedure, shortened: as §1
Staphylococcus aureus [7] = experiment: Antibacterial activity against 10^5 CFU/mL quinolone-resistant Staphylococcus aureus CCARM 3505 assessed as inhibition of bacterial growth after 24 hrs by microtiter enzyme-linked immunosorbent assay; conditions: CCARM 3505, 24 h; procedure, shortened: as §1
Staphylococcus aureus [8] = experiment: Antibacterial activity against 10^5 CFU/mL methicillin-resistant Staphylococcus aureus CCARM 3167 assessed as inhibition of bacterial growth after 24 hrs by microtiter enzyme-linked immunosorbent assay; conditions: CCARM 3167, 24 h; procedure, shortened: as §1
Staphylococcus aureus [9] = experiment: Ratio of Norfloxacin MIC to compound MIC for methicillin-resistant Staphylococcus aureus CCARM 3167
Staphylococcus aureus [10] = experiment: Ratio of oxacillin MIC to compound MIC for methicillin-resistant Staphylococcus aureus CCARM 3506
Staphylococcus aureus [11] = experiment: Ratio of oxacillin MIC to compound MIC for methicillin-resistant Staphylococcus aureus CCARM 3167
Staphylococcus aureus [12] = experiment: Ratio of Norfloxacin MIC to compound MIC for methicillin-resistant Staphylococcus aureus CCARM 3506

SMILES: O=C(O)c1ccc(CN2C(=O)S/C(=C\c3ccc(/C=C/C(=O)c4ccc(F)cc4)cc3)C2=O)cc1
MIC (Escherichia coli [1]): > 64 µg/mL
MIC (Staphylococcus aureus [2]): > 64 µg/mL
MIC (Staphylococcus aureus [3]): > 64 µg/mL
MIC (Escherichia coli [4]): > 64 µg/mL

SMILES: O=C(O)c1ccc(CN2C(=O)S/C(=C\c3ccc(/C=C/C(=O)c4cccc(Br)c4)cc3)C2=O)cc1
MIC (Escherichia coli [1]): > 64 µg/mL
MIC (Staphylococcus aureus [2]): > 64 µg/mL
MIC (Staphylococcus aureus [3]): > 64 µg/mL
MIC (Escherichia coli [4]): > 64 µg/mL

SMILES: COc1ccccc1C(=O)/C=C/c1ccc(/C=C2\SC(=O)N(Cc3ccc(C(=O)O)cc3)C2=O)cc1
MIC (Escherichia coli [1]): > 64 µg/mL
MIC (Staphylococcus aureus [5]): 2 µg/mL (≈ 4 µM)
MIC (Staphylococcus aureus [2]): 4 µg/mL (≈ 8.01 µM)
MIC (Staphylococcus aureus [3]): 2 µg/mL (≈ 4 µM)
MIC (Staphylococcus aureus [6]): 2 µg/mL (≈ 4 µM)
MIC (Staphylococcus aureus [7]): 4 µg/mL (≈ 8.01 µM)
MIC (Staphylococcus aureus [8]): 2 µg/mL (≈ 4 µM)
MIC (Escherichia coli [4]): > 64 µg/mL

SMILES: O=C(O)c1ccc(CN2C(=O)S/C(=C\c3ccc(/C=C/C(=O)c4ccc(Cl)cc4)cc3)C2=O)cc1
MIC (Escherichia coli [1]): > 64 µg/mL
MIC (Staphylococcus aureus [2]): > 64 µg/mL
MIC (Staphylococcus aureus [3]): > 64 µg/mL
MIC (Escherichia coli [4]): > 64 µg/mL

SMILES: O=C(O)c1ccc(CN2C(=O)S/C(=C\c3ccc(/C=C/C(=O)c4ccccc4)cc3)C2=O)cc1
Ratio (Staphylococcus aureus [9]): 8
Ratio (Staphylococcus aureus [10]): 64
MIC (Escherichia coli [1]): > 64 µg/mL
MIC (Staphylococcus aureus [5]): 2 µg/mL (≈ 4.26 µM)
MIC (Staphylococcus aureus [2]): 2 µg/mL (≈ 4.26 µM)
MIC (Staphylococcus aureus [3]): 1 µg/mL (≈ 2.13 µM)
MIC (Staphylococcus aureus [6]): 0.5 µg/mL (≈ 1.06 µM)
MIC (Staphylococcus aureus [7]): 2 µg/mL (≈ 4.26 µM)
MIC (Staphylococcus aureus [8]): 1 µg/mL (≈ 2.13 µM)
MIC (Escherichia coli [4]): > 64 µg/mL
Ratio (Staphylococcus aureus [11]): 64
Ratio (Staphylococcus aureus [12]): 8

SMILES: O=C(O)c1ccc(CN2C(=O)S/C(=C\c3ccc(/C=C/C(=O)c4cccc(O)c4)cc3)C2=O)cc1
MIC (Escherichia coli [1]): > 64 µg/mL
MIC (Staphylococcus aureus [5]): 2 µg/mL (≈ 4.12 µM)
MIC (Staphylococcus aureus [2]): 4 µg/mL (≈ 8.24 µM)
MIC (Staphylococcus aureus [3]): 2 µg/mL (≈ 4.12 µM)
MIC (Staphylococcus aureus [6]): 1 µg/mL (≈ 2.06 µM)
MIC (Staphylococcus aureus [7]): 2 µg/mL (≈ 4.12 µM)
MIC (Staphylococcus aureus [8]): 1 µg/mL (≈ 2.06 µM)
MIC (Escherichia coli [4]): > 64 µg/mL

SMILES: O=C(O)c1ccc(CN2C(=O)S/C(=C\c3ccc(/C=C/C(=O)c4ccccc4F)cc3)C2=O)cc1
MIC (Escherichia coli [1]): > 64 µg/mL
MIC (Staphylococcus aureus [2]): > 64 µg/mL
MIC (Staphylococcus aureus [3]): > 64 µg/mL
MIC (Escherichia coli [4]): > 64 µg/mL

SMILES: O=C(O)c1ccc(CN2C(=O)S/C(=C\c3ccc(/C=C/C(=O)c4ccccc4Cl)cc3)C2=O)cc1
MIC (Escherichia coli [1]): > 64 µg/mL
MIC (Staphylococcus aureus [5]): 2 µg/mL (≈ 3.97 µM)
MIC (Staphylococcus aureus [2]): 2 µg/mL (≈ 3.97 µM)
MIC (Staphylococcus aureus [3]): 1 µg/mL (≈ 1.98 µM)
MIC (Staphylococcus aureus [6]): 1 µg/mL (≈ 1.98 µM)
MIC (Staphylococcus aureus [7]): 2 µg/mL (≈ 3.97 µM)
MIC (Staphylococcus aureus [8]): 1 µg/mL (≈ 1.98 µM)
MIC (Escherichia coli [4]): > 64 µg/mL

SMILES: O=C(O)c1ccc(CN2C(=O)S/C(=C\c3ccc(/C=C/C(=O)c4ccc5ccccc5c4)cc3)C2=O)cc1
MIC (Escherichia coli [1]): > 64 µg/mL
MIC (Staphylococcus aureus [2]): > 64 µg/mL
MIC (Staphylococcus aureus [3]): > 64 µg/mL
MIC (Escherichia coli [4]): > 64 µg/mL

Results, then the compound that gave them:

MIC (Escherichia coli [1]): > 64 µg/mL
MIC (Staphylococcus aureus [2]): > 64 µg/mL
MIC (Staphylococcus aureus [3]): > 64 µg/mL
MIC (Escherichia coli [4]): > 64 µg/mL
SMILES: COC(=O)c1ccc(CN2C(=O)S/C(=C\c3ccc(/C=C/C(=O)c4cccc(O)c4)cc3)C2=O)cc1

MIC (Escherichia coli [1]): > 64 µg/mL
MIC (Staphylococcus aureus [2]): > 64 µg/mL
MIC (Staphylococcus aureus [3]): > 64 µg/mL
MIC (Escherichia coli [4]): > 64 µg/mL
SMILES: COC(=O)c1ccc(CN2C(=O)S/C(=C\c3ccc(/C=C/C(=O)c4ccc(F)cc4)cc3)C2=O)cc1

MIC (Escherichia coli [1]): > 64 µg/mL
MIC (Staphylococcus aureus [2]): > 64 µg/mL
MIC (Staphylococcus aureus [3]): > 64 µg/mL
MIC (Escherichia coli [4]): > 64 µg/mL
SMILES: COC(=O)c1ccc(CN2C(=O)S/C(=C\c3ccc(/C=C/C(=O)c4ccc(C)cc4)cc3)C2=O)cc1

MIC (Escherichia coli [1]): > 64 µg/mL
MIC (Staphylococcus aureus [2]): > 64 µg/mL
MIC (Staphylococcus aureus [3]): > 64 µg/mL
MIC (Escherichia coli [4]): > 64 µg/mL
SMILES: O=C(O)c1ccc(CN2C(=O)S/C(=C\c3ccc(/C=C/C(=O)c4cccc(Cl)c4)cc3)C2=O)cc1

MIC (Escherichia coli [1]): > 64 µg/mL
MIC (Staphylococcus aureus [2]): > 64 µg/mL
MIC (Staphylococcus aureus [3]): > 64 µg/mL
MIC (Escherichia coli [4]): > 64 µg/mL
SMILES: COC(=O)c1ccc(CN2C(=O)S/C(=C\c3ccc(/C=C/C(=O)c4cccc(OC)c4)cc3)C2=O)cc1

MIC (Escherichia coli [1]): > 64 µg/mL
MIC (Staphylococcus aureus [2]): > 64 µg/mL
MIC (Staphylococcus aureus [3]): > 64 µg/mL
MIC (Escherichia coli [4]): > 64 µg/mL
SMILES: COC(=O)c1ccc(CN2C(=O)S/C(=C\c3ccc(/C=C/C(=O)c4ccc(C)cc4C)cc3)C2=O)cc1

MIC (Escherichia coli [1]): > 64 µg/mL
MIC (Staphylococcus aureus [2]): > 64 µg/mL
MIC (Staphylococcus aureus [3]): > 64 µg/mL
MIC (Escherichia coli [4]): > 64 µg/mL
SMILES: COC(=O)c1ccc(CN2C(=O)S/C(=C\c3ccc(/C=C/C(=O)c4ccc(OC)cc4)cc3)C2=O)cc1

MIC (Escherichia coli [1]): > 64 µg/mL
MIC (Staphylococcus aureus [2]): > 64 µg/mL
MIC (Staphylococcus aureus [3]): > 64 µg/mL
MIC (Escherichia coli [4]): > 64 µg/mL
SMILES: COC(=O)c1ccc(CN2C(=O)S/C(=C\c3ccc(/C=C/C(=O)c4cccc(Br)c4)cc3)C2=O)cc1

MIC (Escherichia coli [1]): > 64 µg/mL
MIC (Staphylococcus aureus [2]): > 64 µg/mL
MIC (Staphylococcus aureus [3]): > 64 µg/mL
MIC (Escherichia coli [4]): > 64 µg/mL
SMILES: COC(=O)c1ccc(CN2C(=O)S/C(=C\c3ccc(/C=C/C(=O)c4ccccc4O)cc3)C2=O)cc1

MIC (Escherichia coli [1]): > 64 µg/mL
MIC (Staphylococcus aureus [2]): > 64 µg/mL
MIC (Staphylococcus aureus [3]): > 64 µg/mL
MIC (Escherichia coli [4]): > 64 µg/mL
SMILES: COC(=O)c1ccc(CN2C(=O)S/C(=C\c3ccc(/C=C/C(=O)c4ccccc4F)cc3)C2=O)cc1

MIC (Escherichia coli [1]): > 64 µg/mL
MIC (Staphylococcus aureus [2]): > 64 µg/mL
MIC (Staphylococcus aureus [3]): > 64 µg/mL
MIC (Escherichia coli [4]): > 64 µg/mL
SMILES: COC(=O)c1ccc(CN2C(=O)S/C(=C\c3ccc(/C=C/C(=O)c4ccc(Cl)cc4Cl)cc3)C2=O)cc1
